From PubChem BioAssay
TRPN1 ag – activates the zebrafish TRPN1 channel. HEK293 zebrafish TRPN1-YFP, Fluo-8 calcium fluorescence; 100% = response to 87 µM carbachol. activation, % at 3 µM. 220,000 compounds, 0.18% hits;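 active = activation above its plate's cutoff, the mean activation of test wells on that plate plus 3 SD, cut at about 19% in these data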
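Material – zebrafish TRPN1-YFP in HEK293 cells · Doses – 3 µM single point · Schedule – dye 1 h 37 °C plus 30 min RT · Signal – Fluo-8 calcium fluorescence, excitation 470-495 nm, emission 515-575 nm · Read-out – % activation versus carbachol response · Control set – carbachol high, DMSO low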
V1R ag counter – activates human V1a receptor in oxytocin agonist counter-screen | AID 2797 | 320,000 compounds, 0.25% hits | activation, % at 3 µM | CHO-V1R cells, Fluo-8 calcium fluorescence, agonist mode; 0% DMSO, 100% 3 nM vasopressin | P37288;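 active = activation above the mean activation of all tested compounds plus 3 SD, per screening run, cut at about 20% in these data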;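 note: signal is peak over basal fluorescence ratio across a 100 second FLIPR read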
OXTR ag – activates the human oxytocin receptor. P30559. CHO-OTR cells, Fluo-8 calcium fluorescence; normalized: DMSO 0%, oxytocin 100%. activation, % at 3 µM. 320,000 compounds, 0.32% hits;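 active = activation above the mean of all tested compounds plus 3 SD, cutoff set per screening run, cut at about 20% in these data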;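 note: peak over basal fluorescence ratio from a 100 s FLIPR kinetic read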
OXTR potentiator – human OXTR potentiation | P30559 | CHO-OTR cells, Fluo-8 calcium fluorescence, potentiator mode; 0% = oxytocin EC15, 100% = EC100 | activation, % at 3 µM | 320,000 compounds, 0.061% hits;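 active = activation above that plate's cutoff, the mean activation of tested compounds plus 3 SD, cut at about 6.6% in these data, passing the limit was not always enough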
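test system = CHO-OTR cells, human receptor | compound = single-point 3.0 µM | schedule = 6 min compound pre-incubation at room temperature, 100 s kinetic read | signal = Fluo-8 no-wash calcium dye fluorescence, excitation 470-495 nm, emission 515-575 nm | repeats = single well per compound, singlicate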
TRPML3 ag – human mucolipin-3 channel agonism; HEK293 TRPML3-YFP, Fluo-8 calcium fluorescence; 100% = the carbachol control signal; activation, % at 3 µM; 220,000 compounds, 0.29% hits;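 active = activation above its plate's cutoff, the mean activation of the plate's test wells plus 3 SD, cut at about 12% in these data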
Target sequence (Q8TDD5 whole entry, looked up): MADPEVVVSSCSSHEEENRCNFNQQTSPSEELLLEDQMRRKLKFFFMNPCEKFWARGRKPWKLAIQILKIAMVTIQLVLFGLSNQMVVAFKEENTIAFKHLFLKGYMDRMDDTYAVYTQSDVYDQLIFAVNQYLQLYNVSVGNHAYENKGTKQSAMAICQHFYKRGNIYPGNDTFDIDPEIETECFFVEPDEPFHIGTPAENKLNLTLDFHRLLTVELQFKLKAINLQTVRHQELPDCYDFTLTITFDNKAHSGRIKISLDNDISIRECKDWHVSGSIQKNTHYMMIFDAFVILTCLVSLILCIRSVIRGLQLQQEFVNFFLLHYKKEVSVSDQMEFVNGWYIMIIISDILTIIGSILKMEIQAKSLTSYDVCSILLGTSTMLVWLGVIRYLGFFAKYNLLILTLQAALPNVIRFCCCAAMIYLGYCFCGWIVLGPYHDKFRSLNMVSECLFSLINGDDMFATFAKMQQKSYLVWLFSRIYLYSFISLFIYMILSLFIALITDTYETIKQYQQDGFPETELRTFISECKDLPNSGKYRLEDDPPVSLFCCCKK
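system = HEK293 cells stably carrying human TRPML3-YFP | doses = one concentration, 3 µM nominal, 0.3% DMSO | timing = dye loading 1 h 37 °C then 30 min ambient, 125 s read | detection = Fluo-8 calcium dye fluorescence, ex 470-495, em 515-575 nm | benchmarks = high control carbachol 87 µM, low control DMSO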
TRPN1 counter – counter-screen for TRPML3 agonists: agonists of zebrafish TRPN1 channel. shares compounds with TRPML3 ag. HEK293 zebrafish TRPN1-YFP, Fluo-8 calcium fluorescence; scaled: carbachol wells 100%, DMSO wells 0%. activation, % at 3 µM. 310 compounds, 10% hits. AID 1525;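 active = mean activation over replicates above a set limit taken from the earlier TRPN1 channel primary screen, cut at about 19% in these data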
TRPML3 confirm – human TRPML3 agonism, confirmation. shares compounds with TRPML3 ag. HEK293 TRPML3-YFP, Fluo-8 calcium fluorescence; 100% set by carbachol, 0% by DMSO. activation, % at 3 µM. 310 compounds, 80% hits;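 active = activation above a set limit derived from the earlier primary screen, cut at about 12% in these data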
A number is an active result; – = inactive; · = no result shown. This is a sample that favours compounds with a hit; in the whole collection about 0.55% have one here.

SMILES | TRPN1 ag | V1R ag counter | OXTR ag | OXTR potentiator | TRPML3 ag | TRPN1 counter | TRPML3 confirm
O=C1C=C(NC2=CC3OC(c4ccccc4)OCC3OC2=O)CCC1 (configuration not stated) | – | – | – | – | 30 | – | –
Cc1cc(C)cc(N(CC(=O)N2CCC(C)CC2)S(=O)(=O)c2ccccc2)c1 | – | – | – | – | – | · | ·
COc1ccc(S(=O)(=O)N2CCCCCC2)cc1N(C)S(=O)(=O)c1ccccc1 | – | – | – | – | 70.0 | – | 74.3
Cc1ccc(N(C)S(=O)(=O)c2ccc(C)cc2)cc1 | – | – | – | – | 48.6 | – | 25.4
CCCN1C(=O)/C(=C/c2ccc(N3CCOCC3)cc2)NC1=S | 24 | 31 | 25 | – | 12 | · | ·
CCOc1ccc(S(=O)(=O)N2CCCCC2)c(C)c1C | – | · | · | · | 84.5 | – | 77.4
O=C(COc1ccc(/C=N/NC(=O)c2ccccc2)cc1)Nc1ccc([N+](=O)[O-])cc1 | – | – | – | – | – | · | ·
Cc1ccc(Oc2ccc(NS(=O)(=O)c3cccc(C(=O)O)c3)cc2)cc1 | · | – | – | – | · | · | ·
CN(C)c1ccc(/C=C(/C(=O)c2ccc(Cl)cc2Cl)n2cncn2)cc1 | – | 28.8 | 21.5 | – | 11.6 | 21.9 | 11.9
CCc1cc2c(SCC(=O)N3CCCC3=O)ncnc2s1 | · | – | – | – | · | · | ·
COc1cc(CN(C2CCCCC2C)S(=O)(=O)c2ccc(S(=O)(=O)NC3CC3)cc2)cc(OC)c1OC (configuration not stated) | – | – | – | – | – | · | ·
COc1ccc(C(=O)N(NC(=O)Oc2ccccc2)C(C)(C)C)cc1 | – | – | – | – | 13.3 | – | –
N#Cc1ccccc1S(=O)(=O)N1CCN(C(=O)C2CCC2)CC1 | · | – | – | – | · | · | ·
NC(=O)c1ccccc1NC(=O)c1cc(S(=O)(=O)N2CCCCC2)ccc1N1CCOCC1 | · | – | – | – | · | · | ·
O[C@@H](c1cc(C(F)(F)F)nc2c(C(F)(F)F)cccc12)[C@H]1CCCCN1 | · | – | – | – | · | · | ·
O=C1c2ccccc2CCCC12N=NCC2c1cccc2ccccc12 (configuration not stated) | – | – | – | – | 56.1 | – | 66.9
C=CCOc1ccc(/C=C/C(=O)OCC(=O)N2CCC(c3ccccc3)=N2)cc1 | · | – | – | – | · | · | ·
O=C(CCN=C1NS(=O)(=O)c2ccccc21)OCC(=O)c1ccc(F)cc1 | · | – | – | – | · | · | ·
Cn1cccc1C(=O)NNC(=O)COc1ccccc1Cl | · | – | – | – | · | · | ·
CC1CC(C)(C)N(C(=O)CN2C(=O)c3ccccc3C2=O)c2ccccc21 (configuration not stated) | – | – | – | – | 210 | 97 | 205
O=C(O)c1cccc(-n2c(/C=C/c3ccccc3)nc3ccccc3c2=O)c1 | · | – | – | – | · | · | ·
Cc1ccc(S(=O)(=O)N(C)c2cc(S(=O)(=O)N3CCC(C)CC3)c(C)cc2C)cc1 | – | – | – | – | 40.5 | – | 73.2
CN(C)S(=O)(=O)N1CCN(c2cc(Cl)ccc2Cl)CC1 | – | – | – | – | 16.2 | – | 17.8
CN(CCOc1ccccc1)c1ccc(S(=O)(=O)N2CCCCC2)cn1 | – | – | – | – | 26.3 | – | 51.6
Cc1ccc(NC(=O)c2cnc(N3CCN(c4ccccn4)CC3)c3ccccc23)c(Br)c1 | – | – | – | – | 25.1 | – | 47.6
SMILES | TRPN1 ag | V1R ag counter | OXTR ag | OXTR potentiator | TRPML3 ag | TRPN1 counter | TRPML3 confirm
C=CCn1c(SCCC)nc(O)cc1=O | – | 70 | 48 | – | 28 | – | –
Cc1cccc(OCC(=O)Nc2nccs2)c1C | · | – | – | – | · | · | ·
CCC(C(=O)Nc1cc(C)nn1-c1nc(C)cc(C)n1)c1ccccc1 (configuration not stated) | – | – | – | – | 23.3 | – | 22.6
O=C(CCc1ccc(S(=O)(=O)N2CCOCC2)cc1)Nc1ccc(F)cc1[N+](=O)[O-] | · | – | – | – | · | · | ·
CCOc1ccc(S(=O)(=O)NC(C)(C)C)cc1-c1nc2c(C(C)(C)C)nn(C)c2c(=O)[nH]1 | – | – | – | – | 24.1 | – | 147.3
COc1cc(S(=O)(=O)N2CCOCC2)ccc1NC(=O)COC(=O)c1ccc(Cl)nc1 | · | – | – | – | · | · | ·
Cc1cc(/C=C2/C(=N)N3C(=NC2=O)SN=C3S(C)(=O)=O)c(C)n1-c1ccc(F)cc1 | – | – | – | – | – | · | ·
CC(C)CN(CCNC(=O)CN1N=C(c2ccc(Cl)cc2)CCC1=O)CC(C)C | · | – | – | – | · | · | ·
COc1ccc(/C=C(/NC(=O)c2ccccc2)C(=O)N2CCCCC2)cc1OC | · | – | – | – | · | · | ·
CCOc1ccccc1N1CCN(S(=O)(=O)c2ccc(Cl)s2)CC1 | – | – | – | – | 37.5 | – | 27.0
CCCC(C)NC(=O)CN1C(=O)NC2(CCc3ccccc32)C1=O (configuration not stated) | · | – | – | – | · | · | ·
COc1cc(C)nc(N(Cc2ccccc2)S(=O)(=O)c2ccc(C)cc2)n1 | – | – | – | – | 27.5 | – | 50.5
Cn1c(CC(=O)Nc2ccccc2F)nnc1SCC(=O)Nc1ccccc1Br | · | – | – | – | · | · | ·
O=C(O)c1ccc2c(c1)OCCCO2 | – | – | – | – | – | · | ·
CC(O)CNCc1ccc(-c2ccccc2)cc1 (configuration not stated) | – | – | – | – | – | · | ·
Clc1ccc(-c2nnc(SCc3nc(-c4ccccc4)no3)o2)cc1 | – | – | – | – | – | · | ·
COC(=O)c1sc2ncn(CC(=O)NCCc3ccc(OC)c(OC)c3)c(=O)c2c1C | – | – | – | – | – | · | ·
Cc1ccc(S(=O)(=O)Nc2ccccc2C(=O)Nc2nc(-c3ccc(F)cc3)cs2)cc1 | – | – | – | – | 11.8 | 21.1 | –
CC(=O)N1CCCc2cc(S(=O)(=O)CCC(=O)Nc3cccc(C)c3C)ccc21 | · | – | – | – | · | · | ·
CCCN1C=CC(=C/C=C(\C#N)C(=O)OCC)C=C1 | 19 | 49 | 62 | – | 15 | · | ·
COc1cc(/C=C2\SC(=S)N(c3cccnc3)C2=O)ccc1O | 20.8 | 26.4 | 24.3 | – | – | · | ·
COc1ccc2ccccc2c1/C=N/NC(=O)c1cccc(Br)c1 | – | – | – | – | – | · | ·
COc1ccc(-c2nc(SC(C)C(=O)NCC3CCCO3)n[nH]2)cc1 (configuration not stated) | · | – | – | – | · | · | ·
COc1cc(S(=O)(=O)N2CCCCCC2)ccc1Cl | – | – | – | – | 44 | – | 61
COc1ccc(S(=O)(=O)N2CCCCCC2)cc1C(=O)OCc1c(C)noc1C | – | – | – | – | 30 | – | 14
Cn1c(CCn2ccccc2=O)nc2cc(NC(=O)COc3ccccc3)ccc21 | · | – | – | – | · | · | ·
Cn1c(=O)c(N)c2c3c(c(Br)ccc31)C(=O)c1ccccc1-2 | – | 28 | 25 | – | – | · | ·
Cc1ccc(S(=O)(=O)N2CCCCCC2)cc1[N+](=O)[O-] | – | – | – | – | 11.8 | – | 19.4
N#C/C(=C(/O)c1ccc([N+](=O)[O-])cc1)c1nc2ccccc2[nH]1 | – | – | – | – | – | · | ·
